UPR CHOP act = activators of apoptotic arm of unfolded protein response (CHOP); CHO-CHOP luciferase reporter, UPR activation, luminescence; percent of tunicamycin response over DMSO baseline; activation, % at 10 µM; hit rate 0.34% among 330,000; AID 449763;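 active = at 10 µM dose, activation of 40% or more, normalized to positive control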
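System: CHO-CHOP luciferase reporter cell line; amount: 500 cells/well; buffer or medium: F12 medium containing 10% fetal bovine serum; incubation: 6 h compound exposure at 37 °C after overnight seeding; measured by: luciferase luminescence after 10 min with Steady-Glo reagent; evaluation: % reporter activation, DMSO baseline versus tunicamycin full activation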
T cell modulator = modulates CD8 T cell binding to vesicles | AID 2052 | 2C CD8+ T cell-vesicle binding, flow cytometry; stronger effect = lower value | response (vesicle binding), % at 7 µM | hit rate 0.068% among 330,000;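 active = response, share of CD8 T cells binding vesicles, and their 90th percentile fluorescence all below set limits, cut at about 80% in these data, passing the limit was not always enough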;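 also: values below 100% mean blocked vesicle binding to the CD8+ T cells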
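Assay system – 2C mouse CD8+ T cells · Also added – QL9-loaded Drosophila micro-vesicles · Timing – Cell–vesicle co-incubation 1.5 h at 37 °C, staining 20 min on ice · Signal – flow cytometry of vesicle-bound cells · Measure – percent CD8+ FL2 mean versus row control · Controls – Peptide-free naked vesicles (low) and QL9 vesicles with 0.7% DMSO vehicle (high)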
Beta2AR agonist = activates human beta-2 adrenergic receptor causing internalization. AID 504454. response, % (concentration not given with the values). Am2.2-beta2AR cells, FAP receptor internalization, flow cytometry. P07550. hit rate 0.43% among 340,000;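 active = response above a set limit, near 3 SD of response in nonfluorescent compounds, cut at about 42% in these data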
Target sequence (P07550 whole entry, looked up): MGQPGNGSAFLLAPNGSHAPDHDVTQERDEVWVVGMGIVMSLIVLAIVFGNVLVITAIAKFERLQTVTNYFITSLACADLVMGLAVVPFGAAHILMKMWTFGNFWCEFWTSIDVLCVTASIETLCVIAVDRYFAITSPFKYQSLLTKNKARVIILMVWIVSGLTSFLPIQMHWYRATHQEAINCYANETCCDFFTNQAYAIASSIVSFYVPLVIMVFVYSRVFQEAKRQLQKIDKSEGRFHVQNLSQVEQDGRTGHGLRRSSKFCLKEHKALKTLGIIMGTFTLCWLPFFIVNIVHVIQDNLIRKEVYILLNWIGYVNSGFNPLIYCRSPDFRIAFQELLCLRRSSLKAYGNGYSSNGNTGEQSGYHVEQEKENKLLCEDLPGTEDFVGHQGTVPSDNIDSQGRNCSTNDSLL
UPR XBP1 act = adaptive UPR (XBP1) activation | AID 463104 | activation, % at 20 µM | CHO-XBP1 luciferase reporter, IRE1-XBP1 UPR activation, luminescence; percent of tunicamycin response, DMSO as zero | hit rate 0.33% among 330,000;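 active = versus positive control, 20 µM dose yields 30% or more activation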
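Material: IRE1-XBP1 luciferase reporter CHO line / Quantity: one thousand reporter cells per well / Buffer or medium: F12 with 10% serum / Compound: 20 µM single concentration, DMSO 1% / Times: 6 h treatment, 37 °C / Detection: Steady-Glo luciferase glow luminescence, 10 min after reagent addition / Benchmarks: tunicamycin high, DMSO low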
UPR CHOP confirm = confirmation of apoptotic unfolded protein response (CHOP) activators. AID 463112. activation, % at 10 µM. CHO-CHOP cells, CHOP-luciferase reporter luminescence; percent of tunicamycin response, DMSO as zero. shares compounds with UPR CHOP act. hit rate 64% among 1,000; in the data active = activation above about 33%
Large screens that a line does not name were inactive (follow-up assays come after a bar, where shown). Most compounds without a hit are left out; they make up all but 1% or so of the library.

COc1ccc(CCNC2=NCCS2)cc1OC	none
CC1CCC(C(C)C)C(OC(=O)Cn2c(-c3ccccc3)[n+](C)c3ccccc32)C1 (stereo unspecified)	none
COc1ccc(NC(=O)Cn2ncn3nc(-c4ccc(OC)cc4)cc3c2=O)cc1	none
Cc1nnc(NC(=O)c2nc(S(=O)(=O)Cc3ccccc3)ncc2Cl)s1	UPR CHOP act 40.7 | UPR CHOP confirm inactive
CCN(CC)S(=O)(=O)c1cc(NC(=O)Cn2ncc(Cl)c(Cl)c2=O)ccc1C	UPR CHOP act 94.9, Beta2AR agonist 46.0 | UPR CHOP confirm 67.1
Cc1[nH]c(=O)[nH]c(=O)c1S(=O)(=O)N1CCCC(C(=O)NCc2ccc3c(c2)OCO3)C1 (stereo unspecified)	none
O=C(Nc1ccnn1C1CCN(Cc2c(F)cccc2Cl)CC1)C1CCCC1	none
Cc1ccc(C(=O)Nc2nc(-c3ccccn3)cs2)s1	none
Cc1cccc(Nc2nc(-c3ccccn3)cs2)n1	UPR CHOP act 83 | UPR CHOP confirm 35
CCOC(=O)c1ccc(N=c2sc(C(=O)OC)cc(=O)n2Cc2ccco2)cc1	UPR CHOP act 40.6 | UPR CHOP confirm inactive
Cc1ccc(Cl)cc1N1CCN(Cc2nc3c(c(=O)[nH]c(=O)n3C)n2Cc2ccccc2F)CC1	none
O=C(C[C@H]1C[C@H](C(=O)N2CCCCC2)[C@@]2(CCc3ccccc3)c3[nH]c4ccc(Cl)cc4c3CCN2C1=O)NCCN1CCOCC1	UPR CHOP act 52.1 (no result: T cell modulator) | UPR CHOP confirm inactive
Cc1ccc(C(=O)CSc2nc(N)cc(=O)[nH]2)cc1C	none (no result: UPR CHOP act) | UPR CHOP confirm inactive
O=C(/C=C/c1ccc(O)c(O)c1)c1ccc(S(=O)(=O)N2CCCCCC2)cc1	UPR CHOP act 90 | UPR CHOP confirm inactive
Cc1ccc(C)c(CNS(=O)(=O)c2ccc3c(c2)C(C)(C)C(=O)N3C)c1	none
Cc1c(C(=O)Nc2nccs2)oc2ccc(F)cc12	none
Cc1ccc(Oc2c(C(N)=O)cc([N+](=O)[O-])cc2[N+](=O)[O-])cc1	UPR CHOP act 64, Beta2AR agonist 57 | UPR CHOP confirm inactive
CCOC(=O)c1c(C)oc2c1c1c(c3ccccc32)OCN(Cc2cccnc2)C1	none (no result: UPR CHOP act, T cell modulator, UPR XBP1 act)
COC(=O)Cn1c(=NC(=O)c2ccc([N+](=O)[O-])s2)sc2cc(Br)ccc21	UPR CHOP act 49.5 (no result: Beta2AR agonist) | UPR CHOP confirm inactive
O=S(=O)(CCSc1nc2ccccc2s1)c1nc2ccccc2s1	UPR CHOP act 108.2 | UPR CHOP confirm 153.5
Clc1ccc(-c2nnc(CSc3nnc(-c4cccs4)n3Cc3ccccc3)o2)cc1	UPR CHOP act 46.9 | UPR CHOP confirm inactive
CCc1cccc2sc(N3CCN(C(=O)c4ccc([N+](=O)[O-])o4)CC3)nc12	UPR CHOP act 157.4 | UPR CHOP confirm 140.9
CCOC(=O)c1sc(N(Cc2ccccc2)C(=O)CCl)nc1C	UPR CHOP act 49.0 | UPR CHOP confirm 218.8
Oc1ccc(CN2CCN(c3ccccc3)CC2)c2cccnc12	UPR CHOP act 67 | UPR CHOP confirm 50
O=C(Cc1ccccc1)NNC1CC(=O)N(c2ccccc2)C1=O (stereo unspecified)	none
NC(=O)CC(NC(=O)Cc1cccc2ccccc12)c1ccc(NCC2CC2)c([N+](=O)[O-])c1 (stereo unspecified)	none
COC(=O)c1cc(=O)n(CCc2ccc(OC)cc2)c(=Nc2ccc(F)c(Cl)c2)s1	UPR CHOP act 60.2 | UPR CHOP confirm 39.8
O=C(NC1CCSc2ccccc21)c1cc(S(=O)(=O)N2CCOCC2)ccc1F (stereo unspecified)	none
Cc1ccccc1CS(=O)(=O)c1ncc(Cl)c(C(=O)Nc2ccc(F)cc2)n1	UPR CHOP act 186.5 | UPR CHOP confirm 100.8
CCCCn1c(N)c(N(CC(C)C)C(=O)COC(=O)Cc2c(C)nc3ccccc3c2C)c(=O)[nH]c1=O	none
O=C(/C=C\c1ccccc1OC(=O)c1ccccc1F)c1cc2ccccc2o1	UPR CHOP act 54.9 | UPR CHOP confirm 286.8
CCC(=O)Nc1ccc(C(=O)Cn2ncc(Cl)c(Cl)c2=O)cc1	UPR CHOP act 63.3 | UPR CHOP confirm 74.5
O=[N+]([O-])c1cc(S(=O)(=O)C(F)(F)F)ccc1Sc1nc2ccccc2[nH]1	UPR CHOP act 43 | UPR CHOP confirm inactive
CC(C)C(=O)Nc1cccc(NC(=O)c2cccnc2)c1	none
O=C1C2CC=CCC2C(=O)N1c1ccc(NCCc2ccc(Cl)cc2)c([N+](=O)[O-])c1 (stereo unspecified)	UPR CHOP act 46.4 | UPR CHOP confirm inactive
COc1cc(/C=C(/C#N)c2nc3ccccc3[nH]2)ccc1OCC(=O)Nc1ccccc1C(C)C	UPR CHOP act 76 (no result: T cell modulator) | UPR CHOP confirm 64
CC(=O)c1c(C)[nH]c(-c2ccccc2)nc1=S	none
CS(=O)(=O)c1nc(-c2ccccc2)cc(-c2ccccc2)c1C#N	UPR CHOP act 68.2 | UPR CHOP confirm 47.0
CCCCC(CC)CN=C(N)NC(N)=NCCCCCCN=C(N)NC(N)=NCC(CC)CCCC (stereo unspecified)	UPR CHOP act 54 | UPR CHOP confirm 38
COc1cc(/C=C/C(=O)c2ccc3c(c2)OCCO3)cc(Br)c1OCC(=O)N(C)C	UPR CHOP act 135.3 | UPR CHOP confirm 271.6
Cc1cc(C(=O)c2ccc(Cl)cc2)c(NC(=O)CCl)s1	UPR CHOP act 50.0 | UPR CHOP confirm 46.5
O=C(Cn1ncc(Cl)c(Cl)c1=O)c1ccc2c(c1)OCCO2	UPR CHOP act 45.0 | UPR CHOP confirm 47.9
O=C(Nc1nc(-c2ccccn2)cs1)c1ccc(Cl)s1	UPR CHOP act 90 | UPR CHOP confirm 126
CCCC(=O)N1CCN(c2ccc(NC(=O)c3ccc([N+](=O)[O-])o3)cc2)CC1	none (no result: UPR CHOP act, T cell modulator, UPR XBP1 act)
COC(=O)c1cc(=O)n(Cc2ccc3c(c2)OCO3)c(=Nc2ccc(F)c(Cl)c2)s1	UPR CHOP act 61.6 | UPR CHOP confirm 72.8
Cc1ccc(-n2nc3c(=O)n(CC(=O)NCCc4ccccc4C)nc(C)c3c2C)cc1	none
CN(C)S(=O)(=O)c1ccc(N2CCCC2)c(C(=O)NCC(=O)Nc2ccc(F)c(F)c2)c1	none
Cc1cccc(C)c1NC(=O)c1nc(S(=O)(=O)Cc2ccccc2)ncc1Cl	UPR CHOP act 239.2 | UPR CHOP confirm 270.5
O=c1oc2cc(Oc3c([N+](=O)[O-])cc(C(F)(F)F)cc3[N+](=O)[O-])ccc2c2c1CCCC2	UPR CHOP act 53.9 | UPR CHOP confirm inactive
COc1ccc(-c2nc(CSCC(=O)N3CCN(C)CC3)c(C)o2)cc1OC	none
CC1CCCN(CCCNC(=O)CN2C(=O)COc3ccccc32)C1 (stereo unspecified)	none
CCOC(=O)c1c(C)oc2c1c(C(c1cccnc1)N1CCOCC1)c(O)c1ccccc12 (stereo unspecified)	UPR CHOP act 70.5 | UPR CHOP confirm 134.3
COc1ccc(C2Nc3ccccc3NC3=C2C(=O)CC(C)(C)C3)cc1O (stereo unspecified)	none (no result: UPR CHOP act) | UPR CHOP confirm inactive
Cc1ccc(-c2cc(-c3ccccc3)c(C#N)c(Br)n2)cc1	none
CC(O)C(NS(=O)(=O)c1ccc(Cl)cc1)C(=O)OCC(=O)c1ccc2c(c1)NC(=O)CO2 (stereo unspecified)	none (no result: UPR CHOP act, T cell modulator, UPR XBP1 act)
CC(C)C[C@H](NC(=O)c1nc[nH]c1C(=O)NC(c1ccccc1)c1ccccc1)C(=O)OCc1ccccc1	none
O=[N+]([O-])/C=C\c1ccc(N2CCOCC2)cc1	UPR CHOP act 51.5 | UPR CHOP confirm 126.3

Source: PubChem (several laboratories)
